# Measurements reported in PMC6138487 (British Journal of Clinical Pharmacology, 2018).
# Marks after values point to notes of the source that are not given here.
# Key:
# Assay type in all cases: in vivo, human
# [1] = Pharmacokinetics of elobixibat; details: for AUC(0–t), back transformed LSM ratio breakfast/no breakfast / Cmax, back transformed LSM ratio breakfast/no breakfast: linear mixed effect model; for fe144h / Ae144h: urine 0-144 h; for fe144h: arithmetic mean; for Ae144h: geometric mean (CV)
# Method in brief: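 Single oral dose, 2.5–20 mg, with or without breakfast, in crossover. Plasma was drawn predose and at 0.5–12 h on Days –1, 1, 7 and 8, plus daily. Urine was collected daily except Day 7. Analyte was measured by LC–MS/MS (LLOQ 10.0 pg ml–1). Noncompartmental analysis with linear trapezoidal AUC. Dose proportionality (no-breakfast regimen) was assessed by power model or ANOVA on log values. Food effect: mixed model, back-transformed LSM ratios.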
# [2] = system: plasma 7α‐hydroxy‐4‐cholesten‐3‐one (C4); experiment: Plasma C4 level, M-test; details: Day 8 and Day 14; P < 0.001 except 2.5 mg day^–1
# [3] = system: serum low‐density lipoprotein cholesterol (LDL‐C); experiment: Serum LDL-C level, M-test; details: Day 8 and Day 14; P < 0.001 except 2.5 mg day^–1
# [4] = system: plasma 7α‐hydroxy‐4‐cholesten‐3‐one (C4); experiment: Food effect on plasma C4, S-test; details: up to 24 h, AUEC P < 0.001
# Method in brief: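 Crossover single dose taken 15 min before breakfast or fasting. Plasma was sampled predose and at 0.5–12 h on Days –1, 1, 7 and 8, plus daily. C4 was measured by LC–MS/MS (LLOQ 2 ng ml–1). […] Food effect was assessed by linear mixed model (dose, food, intervention, period fixed; patient random).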
# [5] = system: patients with chronic constipation; experiment: Adverse events, M-test
# Method in brief: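 Patients randomized 5:1 to test compound (2.5, 5, 10, 15 or 20 mg) or placebo. Oral tablet once daily before breakfast for 14 consecutive days, inpatient Day –2 to Day 21. AE type, severity and incidence were recorded with physical exams, vital signs, 12-lead ECG and laboratory tests. Proportions of patients with AEs were tabulated, and dose-dependency was tested by Cochran–Armitage trend test.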
# [6] = single dose 2.5 mg, before breakfast
# [7] = single dose 2.5 mg, no breakfast
# [8] = single dose 5 mg, before breakfast
# [9] = single dose 10 mg, before breakfast
# [10] = single dose 10 mg, no breakfast
# [11] = single dose 15 mg, before breakfast
# [12] = single dose 15 mg, no breakfast
# [13] = single dose 20 mg, before breakfast
# [14] = single dose 20 mg, no breakfast
# [15] = 2.5 mg once daily 14 days (group n=10)
# [16] = 5 mg once daily 14 days (group n=10)
# [17] = 10 mg once daily 14 days (group n=9)
# [18] = 15 mg once daily 14 days (group n=10)
# [19] = 20 mg once daily 14 days (group n=10)
smiles,measurement,setting,value
CCCCC1(CCCC)CN(c2ccccc2)c2cc(SC)c(OCC(=O)N[C@@H](C(=O)NCC(=O)O)c3ccccc3)cc2S(=O)(=O)C1 [elobixibat],"plasma elobixibat concentration, range",[1]; 2.5-20 mg,picomolar range
same,quantity of drug excreted in the urine,"[1]; all dosing levels, both regimens",less than 0.01%
same,slope of the regression line (power model) for Ae144h,"[1]; no‐breakfast regimen, 2.5-20 mg, dose proportionality",0.9321
same,fraction of dose excreted in urine (fe) up to 144 h,"[1]; no‐breakfast regimen, all dosing groups (2.5-20 mg)",< 0.01%
same,t1/2 versus dose,"[1]; no‐breakfast regimen, P < 0.001, said to be apparent (LLOQ)",prolonged dose‐dependently
same,"AUC(0–t), back transformed LSM ratio breakfast/no breakfast",[1]; single dose 2.5 mg,0.1368
same,"Cmax, back transformed LSM ratio breakfast/no breakfast",[1]; single dose 2.5 mg,0.2448
same,"AUC(0–t), back transformed LSM ratio breakfast/no breakfast",[1]; single dose 5 mg,0.2318
same,"Cmax, back transformed LSM ratio breakfast/no breakfast",[1]; single dose 5 mg,0.2922
same,"AUC(0–t), back transformed LSM ratio breakfast/no breakfast",[1]; single dose 10 mg,0.1989
same,"Cmax, back transformed LSM ratio breakfast/no breakfast",[1]; single dose 10 mg,0.2531
same,"AUC(0–t), back transformed LSM ratio breakfast/no breakfast",[1]; single dose 15 mg,0.1884
same,"Cmax, back transformed LSM ratio breakfast/no breakfast",[1]; single dose 15 mg,0.2085
same,"AUC(0–t), back transformed LSM ratio breakfast/no breakfast",[1]; single dose 20 mg,0.2275
same,"Cmax, back transformed LSM ratio breakfast/no breakfast",[1]; single dose 20 mg,0.2240
same,fe144h,[1]; [6],0.0008 ^a %
same,Ae144h,[1]; [6],24.30 (72.9) ^a ng
same,fe144h,[1]; [7],0.0098%
same,Ae144h,[1]; [7],213.28 (59.5) ng
same,fe144h,[1]; [8],0.0021%
same,Ae144h,[1]; [8],107.50 (63.4) ng
same,fe144h,"[1]; single dose 5 mg, no breakfast",0.0077%
same,Ae144h,"[1]; single dose 5 mg, no breakfast",306.59 (38.8) ng
same,fe144h,[1]; [9],0.0016%
same,Ae144h,[1]; [9],139.38 (49.9) ng
same,fe144h,[1]; [10],0.0070%
same,Ae144h,[1]; [10],598.14 (67.8) ng
same,fe144h,[1]; [11],0.0013 ^a %
same,Ae144h,[1]; [11],188.43 (37.2) ^a ng
same,fe144h,[1]; [12],0.0070 ^a %
same,Ae144h,[1]; [12],873.09 (68.4) ^a ng
same,fe144h,[1]; [13],0.0021 ^a %
same,Ae144h,[1]; [13],384.85 (55.6) ^a ng
same,fe144h,[1]; [14],0.0088%
same,Ae144h,[1]; [14],1623.23 (41.5) ng
same,C4 AUEC relative to placebo (ANCOVA),[2],significantly greater
same,LDL‐C AUEC compared to placebo (ANCOVA),[3],significantly greater reductions
same,"C4 Emax and AUEC, breakfast regimen compared with no‐breakfast regimen",[4],significantly greater elevations
same,"AEs associated with gastrointestinal disorders, % of patients",[5]; [15],(80.0) %
same,"AEs associated with gastrointestinal disorders, n of patients",[5]; [15],8
same,"Any AEs, % of patients",[5]; [15],(80.0) %
same,"Any AEs, n of patients",[5]; [15],8
same,"abdominal distention, % of patients",[5]; [15],(30.0) %
same,"abdominal distention, n of patients",[5]; [15],3
same,"abdominal pain lower, % of patients",[5]; [15],(40.0) %
same,"abdominal pain lower, n of patients",[5]; [15],4
same,"abdominal pain upper, n of patients",[5]; [15],0
same,"diarrhoea, % of patients",[5]; [15],(10.0) %
same,"diarrhoea, n of patients",[5]; [15],1
same,"AEs associated with gastrointestinal disorders, % of patients",[5]; [16],(80.0) %
same,"AEs associated with gastrointestinal disorders, n of patients",[5]; [16],8
same,"Any AEs, % of patients",[5]; [16],(90.0) %
same,"Any AEs, n of patients",[5]; [16],9
same,"abdominal distention, % of patients",[5]; [16],(30.0) %
same,"abdominal distention, n of patients",[5]; [16],3
same,"abdominal pain lower, % of patients",[5]; [16],(30.0) %
same,"abdominal pain lower, n of patients",[5]; [16],3
same,"abdominal pain upper, % of patients",[5]; [16],(20.0) %
same,"abdominal pain upper, n of patients",[5]; [16],2
same,"diarrhoea, % of patients",[5]; [16],(40.0) %
same,"diarrhoea, n of patients",[5]; [16],4
same,"AEs associated with gastrointestinal disorders, % of patients",[5]; [17],(77.8) %
same,"AEs associated with gastrointestinal disorders, n of patients",[5]; [17],7
same,"Any AEs, % of patients",[5]; [17],(100.0) %
same,"Any AEs, n of patients",[5]; [17],9
same,"abdominal distention, % of patients",[5]; [17],(22.2) %
same,"abdominal distention, n of patients",[5]; [17],2
same,"abdominal pain lower, % of patients",[5]; [17],(33.3) %
same,"abdominal pain lower, n of patients",[5]; [17],3
same,"abdominal pain upper, % of patients",[5]; [17],(22.2) %
same,"abdominal pain upper, n of patients",[5]; [17],2
same,"diarrhoea, % of patients",[5]; [17],(44.4) %
same,"diarrhoea, n of patients",[5]; [17],4
same,"AEs associated with gastrointestinal disorders, % of patients",[5]; [18],(70.0) %
same,"AEs associated with gastrointestinal disorders, n of patients",[5]; [18],7
same,"Any AEs, % of patients",[5]; [18],(90.0) %
same,"Any AEs, n of patients",[5]; [18],9
same,"abdominal distention, % of patients",[5]; [18],(40.0) %
same,"abdominal distention, n of patients",[5]; [18],4
same,"abdominal pain lower, % of patients",[5]; [18],(40.0) %
same,"abdominal pain lower, n of patients",[5]; [18],4
same,"abdominal pain upper, n of patients",[5]; [18],0
same,"diarrhoea, % of patients",[5]; [18],(40.0) %
same,"diarrhoea, n of patients",[5]; [18],4
same,"AEs associated with gastrointestinal disorders, % of patients",[5]; [19],(90.0) %
same,"AEs associated with gastrointestinal disorders, n of patients",[5]; [19],9
same,"Any AEs, % of patients",[5]; [19],(90.0) %
same,"Any AEs, n of patients",[5]; [19],9
same,"abdominal distention, % of patients",[5]; [19],(60.0) %
same,"abdominal distention, n of patients",[5]; [19],6
same,"abdominal pain lower, % of patients",[5]; [19],(50.0) %
same,"abdominal pain lower, n of patients",[5]; [19],5
same,"abdominal pain upper, % of patients",[5]; [19],(20.0) %
same,"abdominal pain upper, n of patients",[5]; [19],2
same,"diarrhoea, % of patients",[5]; [19],(80.0) %
same,"diarrhoea, n of patients",[5]; [19],8
same,safety and tolerability,"[5]; once‐daily administration, female and male patients",safe and tolerated up to 20 mg
